Laboratory results taken from ChEMBL document CHEMBL3864132, “Free fatty acid receptor 1 (GPR40) agonists containing spirocyclic periphery inspired by LY2881835” (Bioorg Med Chem, 2016).
pEC50: −log10 of the molar value.

Assays:
[1] = Kinetic aqueous solubility of the compound in PBS buffer […] at pH 7.4 after 2 hrs by UV-Visible spectrophotometric analysis; format: physicochemical; conditions: read-out: Kinetic_solubility
How it was run: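 Equilibrated 2 h at 25°C with shaking, then filtered. Filtrates read by UV-Vis scan against 0–400 μM calibration curves in methanol/PBS.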

[2] = Protein binding in human plasma at 1 uM after 5 hrs by HPLC-MS/MS analysis; format: ADME, cell-free; conditions: read-out: PPB (converted)
How it was run: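 Equilibrium dialysis (12–14 kDa MWCO) of plasma spiked at 1 μM (1% solvent) against PBS pH 7.4, 5 h at 37°C with shaking, quadruplicates. Chambers matrix-matched, precipitated with acetonitrile and analysed by HPLC-MS/MS. Bound % = (1 − buffer/plasma peak area) × 100; recovery checked against undialyzed spiked plasma.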

[3] = molecular target: T1, Free fatty acid receptor 1 (Homo sapiens, UniProt O14842); assay: Agonist activity at human FFA1 receptor expressed in CHO cells assessed as induction of Ca2+ flux by fluo-8 dye based FLIPR assay; format: functional, cell-based
T1 sequence (O14842 whole entry): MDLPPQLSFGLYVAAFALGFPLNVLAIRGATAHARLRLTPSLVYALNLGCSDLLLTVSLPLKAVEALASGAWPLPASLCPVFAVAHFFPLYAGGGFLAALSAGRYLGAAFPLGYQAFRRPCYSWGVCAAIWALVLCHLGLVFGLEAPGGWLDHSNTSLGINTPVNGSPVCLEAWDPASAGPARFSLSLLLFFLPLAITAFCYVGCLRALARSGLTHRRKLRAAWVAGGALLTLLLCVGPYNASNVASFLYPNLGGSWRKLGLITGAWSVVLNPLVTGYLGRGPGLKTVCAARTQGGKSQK
How it was run: (§1)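 CHO cells stably expressing human GPR40 seeded 24 h before assay, loaded 1 h with Fluo-8 calcium dye, read on FLIPR. Agonist response taken as maximum fluorescence change over baseline; concentration-response curves fitted for EC50. Efficacy expressed relative to GW9508 at 5 μM.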

[4] = molecular target: T2, Free fatty acid receptor 2 (Homo sapiens, UniProt O15552); assay: Agonist activity at human FFA2 receptor expressed in CHO cells assessed as induction of Ca2+ flux by fluo-8 dye based FLIPR assay; format: functional, cell-based
T2 sequence (O15552 whole entry): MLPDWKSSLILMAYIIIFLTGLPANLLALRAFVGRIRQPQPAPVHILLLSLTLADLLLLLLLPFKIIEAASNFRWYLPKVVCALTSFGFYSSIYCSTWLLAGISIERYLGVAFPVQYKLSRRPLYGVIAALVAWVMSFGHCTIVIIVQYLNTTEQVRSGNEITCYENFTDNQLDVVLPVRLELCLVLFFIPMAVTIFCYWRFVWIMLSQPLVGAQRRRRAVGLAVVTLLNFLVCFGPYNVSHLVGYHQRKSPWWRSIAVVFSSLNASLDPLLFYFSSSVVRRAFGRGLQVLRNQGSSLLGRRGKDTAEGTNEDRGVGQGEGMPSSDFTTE
How it was run: (§2)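 CHO lines stably expressing the respective receptor (GPR43, GPR41 or GPR120) used for specificity screening. Cells loaded 1 h with Fluo-8 calcium dye and read by FLIPR; maximum fluorescence change over baseline taken as agonist response.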

[5] = Apparent permeability from apical to basolateral side in human Caco2 cells at 10 uM by HPLC-MS analysis; format: ADME, cell-based; conditions: Caco-2
How it was run: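 Apical-to-basolateral transport across Caco-2 monolayers, integrity checked by TEER in every well. Compound at 10 μM, acceptor concentrations by HPLC-MS. Papp = (VA/(area × time)) × ([drug]acc/[drug]initial,donor), insert area 0.31 cm², in 10^-6 cm/s. Mean of n = 2.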

[6] = Half life in BALB/c mouse liver microsomes at 2 uM by HPLC-MS analysis; format: ADME
How it was run: (§3)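 Pooled liver microsomes from male BALB/c mice at 0.42 mg protein/ml in 100 mM potassium phosphate pH 7.4 with MgCl2, NADPH and a G6P/G6PDH regenerating system. Compound 2 μM (1.6% solvent), 37°C, five time points over 40 min, duplicates. Quenched in acetonitrile, analysed by HPLC-MS/MS. kel from ln(AUC) versus time; T1/2 = 0.693/kel; CLint scaled to incubation volume per mg microsomes.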

[7] = Intrinsic clearance in BALB/c mouse liver microsomes at 2 uM up to 40 mins by HPLC-MS analysis; format: ADME; how it was run: as §3
[8] = molecular target: T1, Free fatty acid receptor 1; assay: Agonist activity at human FFA1 receptor expressed in CHO cells assessed as induction of Ca2+ flux by fluo-8 dye based FLIPR assay relative to GW9508; format: functional, cell-based; how it was run: as §1
[9] = molecular target: T3, Free fatty acid receptor 3 (Homo sapiens, UniProt O14843); assay: Agonist activity at human FFA3 receptor expressed in CHO cells assessed as induction of Ca2+ flux by fluo-8 dye based FLIPR assay; format: functional, cell-based; how it was run: as §2
T3 sequence (O14843 whole entry): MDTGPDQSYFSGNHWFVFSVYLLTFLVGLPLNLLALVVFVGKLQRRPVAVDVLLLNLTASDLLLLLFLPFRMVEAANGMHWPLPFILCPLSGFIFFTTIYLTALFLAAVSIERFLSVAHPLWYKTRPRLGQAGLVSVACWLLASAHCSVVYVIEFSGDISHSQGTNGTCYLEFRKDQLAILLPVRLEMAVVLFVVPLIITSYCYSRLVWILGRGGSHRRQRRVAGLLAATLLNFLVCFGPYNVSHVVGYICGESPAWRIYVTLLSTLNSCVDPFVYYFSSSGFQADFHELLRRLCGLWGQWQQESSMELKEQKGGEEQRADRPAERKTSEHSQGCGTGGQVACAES

[10] = molecular target: T4, Free fatty acid receptor 4 (Homo sapiens, UniProt Q5NUL3); assay: Agonist activity at human FFA4 receptor expressed in CHO cells assessed as induction of Ca2+ flux by fluo-8 dye based FLIPR assay; format: functional, cell-based; how it was run: as §2
T4 sequence (Q5NUL3 whole entry): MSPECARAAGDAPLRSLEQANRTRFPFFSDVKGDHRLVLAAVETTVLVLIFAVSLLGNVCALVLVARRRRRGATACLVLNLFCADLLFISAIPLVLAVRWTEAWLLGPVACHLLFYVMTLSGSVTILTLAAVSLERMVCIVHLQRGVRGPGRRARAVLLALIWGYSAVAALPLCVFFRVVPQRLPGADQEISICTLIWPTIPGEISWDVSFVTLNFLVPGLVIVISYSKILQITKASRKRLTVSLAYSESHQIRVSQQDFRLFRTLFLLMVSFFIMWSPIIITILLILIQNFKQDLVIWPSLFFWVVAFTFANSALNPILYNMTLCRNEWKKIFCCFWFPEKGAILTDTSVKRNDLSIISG

[11] = Observed AUC infinity in JAXC57BL/6J mouse at 10 mg/kg, iv through bolus administration measured after 10 to 240 mins by HPLC-MS analysis; format: ADME, organism-based; design: dose 10 mg/kg, route intravenous, time infinity; conditions: C57BL/6J, in vivo
How it was run: (§4)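 Male C57BL/6J mice given 10 mg/kg as tail-vein bolus in 10% β-cyclodextrin (5 ml/kg). Plasma by cardiac puncture at 10, 30, 60, 120 and 240 min (n=5 per time point), stored at -70°C. Levels by HPLC-MS/MS; parameters from group data by linear trapezoidal rule.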

[12] = Cmax in JAXC57BL/6J mouse at 10 mg/kg, iv through bolus administration measured after 10 to 240 mins by HPLC-MS analysis; format: ADME, organism-based; design: dose 10 mg/kg, route intravenous; conditions: C57BL/6J, in vivo; how it was run: as §4
[13] = Observed AUC infinity in JAXC57BL/6J mouse at 10 mg/kg, po administered through plastic gavage as single dose measured up to 240 mins by HPLC-MS analysis; format: ADME, organism-based; design: dose 10 mg/kg, time infinity, route oral; conditions: C57BL/6J, in vivo
How it was run: (§5)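 Male C57BL/6J mice dosed orally by gavage, 10 mg/kg single dose in 10% β-cyclodextrin (5 ml/kg). Plasma sampled at 30, 60, 120, 240 and 360 min (n=5 per time point), with 360 min excluded from calculations. HPLC-MS/MS quantitation; Cmax, Tmax and AUC from group data by linear trapezoidal rule.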

[14] = Tmax in JAXC57BL/6J mouse at 10 mg/kg, iv through bolus administration measured after 10 to 240 mins by HPLC-MS analysis; format: ADME, organism-based; conditions: C57BL/6J, in vivo; how it was run: as §4
[15] = Oral bioavailability in JAXC57BL/6J mouse at 10 mg/kg administered through plastic gavage as single dose measured up to 240 mins by HPLC-MS analysis; format: ADME, organism-based; conditions: C57BL/6J, in vivo
How it was run: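 F = AUC0-∞ oral / AUC0-∞ i.v. × 100%, from male C57BL/6J mice given 10 mg/kg in 10% β-cyclodextrin by gavage or tail-vein bolus. n=5 per time point; plasma drug by HPLC-MS/MS.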

[16] = Tmax in JAXC57BL/6J mouse at 10 mg/kg, po administered through plastic gavage as single dose by HPLC-MS analysis; format: ADME, organism-based; conditions: C57BL/6J, in vivo; how it was run: as §5
[17] = Cmax in JAXC57BL/6J mouse at 10 mg/kg, po administered through plastic gavage as single dose measured up to 240 mins by HPLC-MS analysis; format: ADME, organism-based; design: dose 10 mg/kg, route oral; conditions: C57BL/6J, in vivo; how it was run: as §5

With Cl.O=C(O)CCc1ccc(OCc2ccc(CN3CCC4(CC3)CC(Cc3ccccc3)CCO4)cc2)cc1 (centres undefined) as the compound, how does the solubility kinetic at 2 h [1] read?
The solubility kinetic at 2 h was 151 µM.

And the fraction unbound at 5 h, 1 µM [2]?
The fraction unbound at 5 h, 1 µM was 0.012.

What about the pEC50 [3] of the same compound?
Its pEC50 is 7.26.

And the pEC50 [4]?
The pEC50 was < 5.00.

What about the Papp A→B at 10 µM [5] of the same compound?
The Papp A→B at 10 µM was 120 nm/s.

And the half-life at 2 µM [6]?
The half-life at 2 µM was 8.5 min.

And the CLint at 40 min, 2 µM [7]?
The CLint at 40 min, 2 µM was 196 µL/min/mg.

And the Emax [8]?
Its Emax is 93%.

What about the pEC50 [9] of the same compound?
Its pEC50 is < 5.00.

And the pEC50 [10]?
The pEC50 was < 5.00.

With CC1CCOC2(CCN(Cc3ccc(COc4ccc(CCC(=O)O)cc4)cc3)CC2)C1 (centres undefined) as the compound, how does the pEC50 [3] read?
Its pEC50 is < 4.70.

With O=C(O)CCc1ccc(OCc2ccc(CN3CCC4(CC3)CC(OCC3CC3)CCO4)cc2)cc1 (centres undefined) as the compound, how does the pEC50 [3] read?
Its pEC50 is < 4.70.

Which results are given for O=C(O)CCc1ccc(OCc2ccc(CN3CCC4(CC3)CC(OCc3cccc(F)c3)CCO4)cc2)cc1 (centres undefined)?
pEC50 [3]: 5.89; Emax [8]: 98%

With O=C(O)CCc1ccc(OCc2ccc(CN3CCC4(CC3)CC(Cc3nc(-c5cccnc5)no3)CCO4)cc2)cc1 (centres undefined) as the compound, how does the pEC50 [3] read?
Its pEC50 is < 4.70.

With O=C(O)CCc1ccc(OCc2ccc(CN3CCC4(CC3)CC(OCc3ccccc3)CCO4)cc2)cc1 (centres undefined) as the compound, how does the pEC50 [3] read?
The pEC50 was 5.94.

And the Emax [8]?
The Emax was 100%.

With CCOC1CCOC2(CCN(Cc3ccc(COc4ccc(CCC(=O)O)cc4)cc3)CC2)C1 (centres undefined) as the compound, how does the pEC50 [3] read?
Its pEC50 is < 4.70.

With O=C(O)CCc1ccc(OCc2ccc(CN3CCC4(CC3)CC(Cc3cccc(F)c3)CCO4)cc2)cc1 (centres undefined) as the compound, how does the pEC50 [3] read?
The pEC50 was < 4.70.

Which results are given for Cl.O=C(O)CCc1ccc(OCc2ccc(CN3CCC4(CC3)CC(Cc3ccc(F)cc3)CCO4)cc2)cc1 (centres undefined)?
solubility kinetic at 2 h [1]: 143 µM; AUC(0-inf) [11]: 1.79 µg·h/mL; fraction unbound at 5 h, 1 µM [2]: 0.017; pEC50 [3]: 6.39; Cmax [12]: 2.77 µg/mL; pEC50 [4]: < 5.00; Papp A→B at 10 µM [5]: 87 nm/s; half-life at 2 µM [6]: 23.4 min; AUC(0-inf) [13]: 0.184 µg·h/mL; CLint at 40 min, 2 µM [7]: 71.3 µL/min/mg; Tmax [14]: 10 min; Emax [8]: 88%; pEC50 [9]: < 5.00; bioavailability [15]: 10.3%; pEC50 [10]: < 5.00; Tmax [16]: 30 min; Cmax [17]: 0.226 µg/mL

With COCCc1noc(CC2CCOC3(CCN(Cc4ccc(COc5ccc(CCC(=O)O)cc5)cc4)CC3)C2)n1 (centres undefined) as the compound, how does the pEC50 [3] read?
The pEC50 was < 4.70.

With O=C(O)CCc1ccc(OCc2ccc(CN3CCC4(CC3)CC(Cc3ccc(C(F)(F)F)cc3)CCO4)cc2)cc1 (centres undefined) as the compound, how does the pEC50 [3] read?
Its pEC50 is 5.90.

What about the Emax [8] of the same compound?
Its Emax is 74%.
